11 compounds from ChEMBL document CHEMBL1833817, “Synthesis and cytotoxicity of 8-cyano-3-substitutedalkyl-5-methyl-4-methylene-7-methoxy-3,4-dihydropyrido[4,3-d]pyrimidines” (Bioorg Med Chem Lett, 2011) can be followed below.

Common to all, as to type: functional, cell-based
One assay deals with KB. The experiment in a line: Cytotoxicity against human KB cells after 3 days by MTT assay. As to conditions: 72 h. An outline of the steps:
(§1)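 Exponential-phase cells seeded at 5 × 10⁴–1 × 10⁵ cells/mL in fresh medium, grown overnight, then treated with compounds dissolved in DMSO at selected concentrations for 3 days. MTT in PBS (10 mg/mL stock) added for 3 h. Formazan dissolved in DMSO and read at 540 nm, with PBS lacking MTT as blank. Inhibition rate taken from averaged OD; IC50 = concentration giving 50% growth inhibition. Coefficients of variation <10%.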

Assay [1] in a line: Cytotoxicity against human CNE2 cells after 3 days by MTT assay. The conditions noted are these: CNE-2, 72 h. An outline of the steps: as §1
A general note: Tetrazolium assays rely on reduction of a dye to a coloured formazan, in cell work by metabolically active cells.

The test system of another assay is MGC-803. Put plainly: Cytotoxicity against human MGC803 cells after 3 days by MTT assay. The conditions noted are these: MGC-803, 72 h. An outline of the steps: as §1

Structures are written as SMILES.

For `C=C1c2c(C)nc(OC)c(C#N)c2N=CN1Cc1ccccc1`, the half-maximal inhibitory concentration (IC50) (in general, the concentration needed to halve the response being measured) in the assay on KB was over 50000 nM.

`C=C1c2c(C)nc(OC)c(C#N)c2N=CN1CC`: the IC50 in the assay with KB is over 50000 nM.

For the compound `C=C1c2c(C)nc(OC)c(C#N)c2N=CN1CCc1ccc(Cl)cc1`, the IC50 in the assay on KB is over 50000 nM.

In the case of `C=C1c2c(C)nc(OC)c(C#N)c2N=CN1CCC`, the IC50 in the assay with KB was over 50000 nM.

Regarding `C=C1c2c(C)nc(OC)c(C#N)c2N=CN1Cc1ccc(C)cc1`, the half-inhibitory concentration (IC50) in the assay with KB came out at 480 nM; in assay [1], 150 nM; with MGC-803, 590 nM.

As for `C=C1c2c(C)nc(OC)c(C#N)c2N=CN1Cc1ccc(OC)cc1`, the IC50 in the assay on KB was 670 nM; in assay [1], 180 nM; with MGC-803 it was 670 nM.

Compound `C=C1c2c(C)nc(OC)c(C#N)c2N=CN1Cc1ccco1` returned an IC50 with KB of over 50000 nM.

For the compound `C=C1c2c(C)nc(OC)c(C#N)c2N=CN1Cc1ccc(Cl)cc1`, 20000 nM corresponded to half-maximal inhibition with KB (IC50).

Compound `C=C1c2c(C)nc(OC)c(C#N)c2N=CN1CCCCCC` returned an IC50 with KB of over 50000 nM.

Consider `COc1nc(C)c2c(C)ncnc2c1C#N`, for which the IC50 with KB is over 50000 nM.

In the assay on KB, `C=C1c2c(C)nc(OC)c(C#N)c2N=CN1Cc1cccc(C)c1` returned an IC50 of 37000 nM.
